The values below come from ChEMBL document CHEMBL5537199, “Discovery and SAR Study of Boronic Acid-Based Selective PDE3B Inhibitors from a Novel DNA-Encoded Library” (J Med Chem, 2024).

Assay [1] addresses cGMP-inhibited 3',5'-cyclic phosphodiesterase 3B (Homo sapiens, UniProt Q13370). Put plainly: Inhibition of full-length PDE3B (M1 to E1112 residues) (unknown origin) using FAM-cAMP as substrate incubated for 120 mins by TR-FRET IMAP assay. Summed up:
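Buffer 50 mM Tris-HCl pH 7.5, 8.3 mM MgCl2, 1.7 mM EGTA, 0.05% BSA. Compounds run as a concentration curve with a top final concentration of 100 μM. DMSO and 10 μM trequinsin served as controls. Terbium TR-FRET ratio read at 520:490 nm.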
Background: In TR-FRET formats the signal depends on donor and acceptor labels being close together.

The target in assay [2] is cGMP-inhibited 3',5'-cyclic phosphodiesterase 3A (Homo sapiens, UniProt Q14432). The assay is described as follows: Inhibition of PDE3A (M1 to Q1141 residues) (unknown origin) using FAM-cAMP as substrate incubated for 45 mins by TR-FRET IMAP assay. An outline of the steps: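 Full-length PDE3A at 1.6 nM with 50 nM FAM-cAMP, 45 min reaction. Buffer 50 mM Tris-HCl pH 7.5, 8.3 mM MgCl2, 1.7 mM EGTA, 0.05% BSA. Compounds run as a concentration curve with a top final concentration of 100 μM. DMSO and 10 μM trequinsin served as controls. TR-FRET read at Ex 337 nm, Em 520/490 nm.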

Assay [3] is described as follows: Selectivity ratio of inhibition for PDE3A (M1 to Q1141 residues) (unknown origin) by IMAP assay to inhibition for PDE3B (M1 to E1112 residues) (unknown origin) by IMAP assay.
Assay [4] is described as follows: Selectivity ratio of inhibition for PDE3A (M1 to Q1141 residues) (unknown origin) by RF-MS assay to inhibition for PDE3B (M1 to E1112 residues) (unknown origin) by RF-MS assay.

Chain of cGMP-inhibited 3',5'-cyclic phosphodiesterase 3B (Q13370 whole entry, the tested form may be a part): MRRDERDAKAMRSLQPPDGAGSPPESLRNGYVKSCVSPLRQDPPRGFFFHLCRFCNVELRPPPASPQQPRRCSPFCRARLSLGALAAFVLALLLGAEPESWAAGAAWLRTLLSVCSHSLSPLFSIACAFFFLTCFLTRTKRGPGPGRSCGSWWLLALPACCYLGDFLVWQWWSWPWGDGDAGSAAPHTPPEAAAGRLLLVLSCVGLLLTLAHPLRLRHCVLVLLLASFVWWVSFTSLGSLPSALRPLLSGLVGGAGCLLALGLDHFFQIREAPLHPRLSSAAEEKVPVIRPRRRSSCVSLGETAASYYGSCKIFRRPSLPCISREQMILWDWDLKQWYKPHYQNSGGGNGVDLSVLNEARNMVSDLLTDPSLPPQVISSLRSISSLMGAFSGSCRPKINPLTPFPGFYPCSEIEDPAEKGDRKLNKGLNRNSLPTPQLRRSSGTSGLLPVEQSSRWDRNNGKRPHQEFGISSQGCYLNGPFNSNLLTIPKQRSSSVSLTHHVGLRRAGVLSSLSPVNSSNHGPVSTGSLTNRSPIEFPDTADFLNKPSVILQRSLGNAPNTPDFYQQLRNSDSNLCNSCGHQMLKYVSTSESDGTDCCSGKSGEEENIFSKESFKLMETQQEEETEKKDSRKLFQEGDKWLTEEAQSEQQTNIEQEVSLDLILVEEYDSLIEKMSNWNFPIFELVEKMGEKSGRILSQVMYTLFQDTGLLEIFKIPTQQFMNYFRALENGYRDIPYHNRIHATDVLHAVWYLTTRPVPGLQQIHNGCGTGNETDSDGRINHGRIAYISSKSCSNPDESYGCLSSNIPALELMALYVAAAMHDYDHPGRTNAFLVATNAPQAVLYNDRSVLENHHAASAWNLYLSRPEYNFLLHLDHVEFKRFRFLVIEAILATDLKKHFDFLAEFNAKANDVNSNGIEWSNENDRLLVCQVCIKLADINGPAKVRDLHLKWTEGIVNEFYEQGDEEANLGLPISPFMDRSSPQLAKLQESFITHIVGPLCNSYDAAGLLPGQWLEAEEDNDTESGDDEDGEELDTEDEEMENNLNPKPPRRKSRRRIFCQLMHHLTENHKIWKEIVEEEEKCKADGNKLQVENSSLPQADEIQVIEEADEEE
Chain of cGMP-inhibited 3',5'-cyclic phosphodiesterase 3A (Q14432 whole entry, the tested form may be a part): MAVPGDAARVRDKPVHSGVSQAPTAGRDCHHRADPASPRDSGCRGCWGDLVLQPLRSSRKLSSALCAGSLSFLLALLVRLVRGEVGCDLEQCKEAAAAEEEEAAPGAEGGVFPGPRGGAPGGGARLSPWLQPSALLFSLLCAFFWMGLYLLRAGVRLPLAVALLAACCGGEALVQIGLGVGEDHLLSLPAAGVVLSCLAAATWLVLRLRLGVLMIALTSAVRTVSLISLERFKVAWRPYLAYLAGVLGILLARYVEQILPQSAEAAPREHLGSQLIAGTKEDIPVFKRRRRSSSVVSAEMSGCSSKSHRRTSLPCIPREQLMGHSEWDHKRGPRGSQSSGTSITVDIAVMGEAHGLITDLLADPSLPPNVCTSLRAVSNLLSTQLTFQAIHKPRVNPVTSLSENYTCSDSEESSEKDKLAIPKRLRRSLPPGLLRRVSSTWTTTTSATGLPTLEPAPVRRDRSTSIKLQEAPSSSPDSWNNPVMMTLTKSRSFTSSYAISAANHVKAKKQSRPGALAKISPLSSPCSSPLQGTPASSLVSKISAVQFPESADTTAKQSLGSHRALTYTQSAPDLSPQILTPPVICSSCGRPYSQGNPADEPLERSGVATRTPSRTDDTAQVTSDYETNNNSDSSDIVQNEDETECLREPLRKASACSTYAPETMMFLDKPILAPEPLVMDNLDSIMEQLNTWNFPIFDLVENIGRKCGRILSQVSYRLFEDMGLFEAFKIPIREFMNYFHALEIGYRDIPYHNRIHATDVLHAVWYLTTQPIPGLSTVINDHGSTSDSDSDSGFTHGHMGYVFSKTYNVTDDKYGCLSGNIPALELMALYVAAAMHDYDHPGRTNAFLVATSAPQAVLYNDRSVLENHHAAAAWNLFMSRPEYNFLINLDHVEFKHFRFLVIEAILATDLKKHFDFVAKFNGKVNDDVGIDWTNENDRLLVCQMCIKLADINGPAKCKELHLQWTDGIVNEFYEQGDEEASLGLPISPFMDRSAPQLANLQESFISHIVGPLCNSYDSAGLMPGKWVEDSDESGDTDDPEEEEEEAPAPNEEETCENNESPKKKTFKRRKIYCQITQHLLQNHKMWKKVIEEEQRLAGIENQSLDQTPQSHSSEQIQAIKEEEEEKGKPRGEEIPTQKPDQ

With `CNC(=O)[C@@H](NC(=O)c1cc(NC(=O)c2cc3ccccc3cn2)cc(B(O)O)c1)C1CCCCC1`, the 50% inhibitory concentration (IC50) in assay [1] and in assay [2] was 3.16 µM each time. Further, the Selectivity ratio was 1 in assay [3] and 2 in assay [4].
For the molecule `COc1ccc2c(OC)cc(C(=O)N(C)c3cc(B(O)O)cc(C(=O)NC(C)C)c3)nc2c1`, the IC50 in assay [1] and in assay [2] was above 100 µM each time.
As to `CNC(=O)[C@@H](NC(=O)c1cc(NC(=O)c2cc3c(c(OC)c2)OCC(=O)N3)cc(B(O)O)c1)C1CCCCC1`, the IC50 (usually the concentration that gives 50% inhibition) is 0.631 µM in assay [1] and 0.251 µM in assay [2]. In assay [3], the Selectivity ratio was determined as 0.4.
In the case of `CNC(=O)[C@@H](NC(=O)c1cc(NC(=O)c2cc(C)cc(C)c2OC)cc(B(O)O)c1)C1CCCCC1`, the IC50 is 0.316 µM in assay [1] and 1 µM in assay [2]. Also, the Selectivity ratio in assay [3] worked out at 3.4; in assay [4] it was 6.3.
In the case of `CNC(=O)[C@@H](NC(=O)c1cc(NC(=O)c2ccc3ccccc3c2)cc(B(O)O)c1)C1CCCCC1`, the concentration for half-maximal inhibition (IC50) in assay [1] was 5.01 µM; in assay [2], 1.58 µM. Moreover, the Selectivity ratio was found to be 0.3 in assay [3] and 0.4 in assay [4].
The matching figures for `CNC(=O)[C@@H](NC(=O)c1cc(NC(=O)c2ccc3ncccc3n2)cc(B(O)O)c1)C1CCCCC1`: 0.2 µM, 0.126 µM, 0.7 and 0.6.
The matching figures for `CNC(=O)[C@@H](NC(=O)c1cc(NC(=O)c2cc(OC)c3cc(OC)ccc3n2)cc(B(O)O)c1)C1CCCCC1`: 1 µM, 0.794 µM, 0.8 and 0.9.
As to `CNC(=O)[C@@H](NC(=O)c1cc(NC(=O)c2ccc3cccnc3n2)cc(B(O)O)c1)C1CCCCC1`, the IC50 was 0.631 µM in assay [1] and 0.501 µM in assay [2]. In addition, the Selectivity ratio was 0.7 in assay [3] and 1 in assay [4].
On the same counts, the results for `CNC(=O)c1cc(NC(=O)c2cc(OC)c3ccc(OC)cc3n2)cc(B(O)O)c1` are 2 µM, above 100 µM, above 44 and above 107.
As for `CNC(=O)[C@@H](NC(=O)c1cc(NC(=O)c2ccc3ccc(OC)cc3c2)cc(B(O)O)c1)C1CCCCC1`, the 50% inhibitory concentration (IC50) in assay [1] is 10 µM; in assay [2], 12.6 µM. The Selectivity ratio is 1 in assay [3] and 1.9 in assay [4].
On the same counts, the results for `CNC(=O)[C@@H](NC(=O)c1cc(NC(=O)c2nccc3ccccc23)cc(B(O)O)c1)C1CCCCC1` are 0.2 µM, 0.398 µM, 2 and 2.7.
The matching figures for `CNC(=O)[C@@H](NC(=O)c1cc(NC(=O)c2ccc3cc(OC)ccc3n2)cc(B(O)O)c1)C1CCCCC1`: 1 µM, 1.26 µM, 1.2 and 1.
On the same counts, the results for `CNC(=O)[C@@H](NC(=O)c1cc(NC(=O)c2ccc3cc(OC)ccc3c2)cc(B(O)O)c1)C1CCCCC1` are 31.6 µM, 39.8 µM, 1.3 and 1.8.
Take `CCNC(=O)N1CCCCC(NC(=O)c2cc(NC(=O)c3cc(C)cc(C)c3OC)cc(B(O)O)c2)C1` (configuration not stated): the half-inhibitory concentration (IC50) in assay [1] was 0.2 µM; in assay [2], 0.501 µM. For the same molecule, the Selectivity ratio in assay [3] amounted to 2.6; in assay [4], 3.8.
As for `CNC(=O)[C@@H](C)NC(=O)c1cc(NC(=O)c2cc(OC)c3ccc(OC)cc3n2)cc(B(O)O)c1`, the IC50 is 1 µM in assay [1] and 25.1 µM in assay [2]. Besides, the Selectivity ratio in assay [3] came out at 24; in assay [4] it was 26.
As to `COc1ccc2c(OC)cc(C(=O)Nc3cc(B(O)O)cc(C(=O)N4Cc5ccncc5C4)c3)nc2c1`, the IC50 in assay [1] was 0.316 µM; in assay [2], 12.6 µM. In addition, the Selectivity ratio in assay [3] was found to be 43; in assay [4], 97.
On the same counts, the results for `CNC(=O)[C@@H](NC(=O)c1cc(NC(=O)c2cc(C)c3c(=O)[nH]c(=O)[nH]c3n2)cc(B(O)O)c1)C1CCCCC1` are 20 µM, 15.8 µM, 0.8 and 1.2.
On the same counts, the results for `COc1ccc2c(OC)cc(C(=O)Nc3cc(B(O)O)cc(C(=O)NCC(C)OC)c3)nc2c1` (configuration not stated) are 2 µM, 25.1 µM, 14 and 25.
`COc1ccc2c(OC)cc(C(=O)Nc3cc(B(O)O)cc(C(=O)N[C@H](C(N)=O)C(C)C)c3)nc2c1`: the IC50 in assay [1] was 0.316 µM; in assay [2], 5.01 µM. The figures for the Selectivity ratio in assay [3] and in assay [4] were 15 and 30, respectively.
The matching figures for `CNC(=O)[C@@H](NC(=O)c1cc(NC(=O)c2cnc3ccccc3c2)cc(B(O)O)c1)C1CCCCC1`: 20 µM, 12.6 µM, 0.7 and 0.9.
On the same counts, the results for `COc1ccc2c(OC)cc(C(=O)Nc3cc(B(O)O)cc(C(=O)NC(C)C)c3)nc2c1` are 1 µM, 15.8 µM, 15 and 42.
As for `COC[C@H](NC(=O)c1cc(NC(=O)c2cc(OC)c3ccc(OC)cc3n2)cc(B(O)O)c1)C(C)C`, the half-inhibitory concentration (IC50) in assay [1] was 0.501 µM; in assay [2], above 100 µM. Besides, the Selectivity ratio in assay [3] was above 190; in assay [4] it was 50.
On the same counts, the results for `COc1ccc2c(OC)cc(C(=O)Nc3cc(B(O)O)cc(C(=O)N4CC(OC5CC5)C4)c3)nc2c1` are 0.2 µM, 3.16 µM, 17 and 75.
The matching figures for `CNC(=O)[C@H](NC(=O)c1cc(NC(=O)c2cc(OC)c3ccc(OC)cc3n2)cc(B(O)O)c1)C1CCCCC1`: 0.316 µM, 10 µM, 37 and 78.
With `COc1ccc2c(OC)cc(C(=O)Nc3cc(B(O)O)cc(C(=O)N[C@@H]4CCCOC4)c3)nc2c1`, the IC50 in assay [2] was 63.1 µM. This lies in the double-digit micromolar range.
With `CNC(=O)[C@@H](NC(=O)c1cc(NC(=O)c2cc(F)cc3nccnc23)cc(B(O)O)c1)C1CCCCC1`, the half-maximal inhibitory concentration (IC50) was 0.00631 µM in assay [1] and 0.00501 µM in assay [2]. Further, the Selectivity ratio in assay [3] worked out at 0.7; in assay [4] it was 1.
As for `CNC(=O)[C@H](NC(=O)c1cc(NC(=O)c2cc(OC)ccn2)cc(B(O)O)c1)C1CCCCC1`, the IC50 in assay [1] and in assay [2] was 50.1 µM each time. Further, the results for the Selectivity ratio in assay [3] and in assay [4] were 1 and 1.6, respectively.
On to `COc1ccc2c(OC)cc(C(=O)Nc3cc(B(O)O)cc(C(=O)N(C)C)c3)nc2c1`, for which the concentration for half-maximal inhibition (IC50) was 2 µM in assay [1] and 50.1 µM in assay [2]. The Selectivity ratio in assay [3] was 23; in assay [4], 63.
On to `COc1ccc2c(OC)cc(C(=O)Nc3cc(B(O)O)cc(C(=O)N[C@H]4CCCOC4)c3)nc2c1`, for which 31.6 µM corresponded to half-maximal inhibition in assay [2] (IC50).
